According to ChEMBL document CHEMBL3045005, “Synthesis and biological evaluation of new analogues of the active fungal metabolites N-(2-methyl-3-oxodecanoyl)-2-pyrroline and N-(2-methyl-3-oxodec-8-enoyl)-2-pyrroline (II)” (2000):
Calls of active or inactive are those of the source. The calls are words filed in the database; no cut-off is given here.

Key:
[1] = system: Trichothecium roseum; experiment: Fungicidal activity against Trichothecium roseum CECT 2410 assessed as inhibition of radial mycelial growth at 100 ug/mL after 4 days; format: functional; conditions: CECT 2410, 96 h, read-out: GI
Method in brief: (§1)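 Compounds in acetone incorporated into PDA at 100 µg/mL. Acetone-only plates were the negative control, and benomyl at 2.5 µg/mL was the positive control. Plates were inoculated with spores from 7-day-old PDA cultures and incubated at 28 °C for 4 days (6 days for R. necatrix and V. dahliae). Radial mycelial growth was measured and % inhibition calculated against the control. Triplicate determinations, mean ± SD, ANOVA/LSD.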

[2] = system: Fusarium oxysporum f. sp. niveum; experiment: Fungicidal activity against Fusarium oxysporum f. sp. niveum CCM 259 assessed as inhibition of radial mycelial growth at 100 ug/mL after 4 days; format: functional; conditions: CCM 259, 96 h, read-out: GI; method in brief: as §1
[3] = system: Oncopeltus fasciatus; experiment: Insecticidal activity against Oncopeltus fasciatus third-instar nymphs reared on diet based on sunflower seeds assessed as insect mortality at 5 to 10 ug/cm2 relative to untreated control; format: functional, organism-based
[4] = system: Penicillium italicum; experiment: Fungicidal activity against Penicillium italicum CECT 2294 assessed as inhibition of radial mycelial growth at 100 ug/mL after 4 days; format: functional; conditions: CECT 2294, 96 h, read-out: GI; method in brief: as §1
[5] = system: Fusarium oxysporum f. sp. gladioli; experiment: Fungicidal activity against Fusarium oxysporum f. sp. gladioli CCM 233 assessed as inhibition of radial mycelial growth at 100 ug/mL after 4 days; format: functional; conditions: CCM 233, 96 h, read-out: GI; method in brief: as §1
[6] = system: Alternaria alternata; experiment: Fungicidal activity against Alternaria tenuis CECT 2662 assessed as inhibition of radial mycelial growth at 100 ug/mL after 4 days; format: functional; conditions: CECT 2662, 96 h, read-out: GI; method in brief: as §1
[7] = system: Verticillium dahliae; experiment: Fungicidal activity against Verticillium dahliae CCM 269 assessed as inhibition of radial mycelial growth at 100 ug/mL after 6 days; format: functional; conditions: CCM 269, 144 h, read-out: GI; method in brief: as §1
[8] = system: Trichoderma viride; experiment: Fungicidal activity against Hypocrea rufa CECT 2423 assessed as inhibition of radial mycelial growth at 100 ug/mL after 4 days; format: functional; conditions: CECT 2423, 96 h, read-out: GI; method in brief: as §1
[9] = system: Fusarium culmorum; experiment: Fungicidal activity against Fusarium culmorum CCM 172 assessed as inhibition of radial mycelial growth at 100 ug/mL after 4 days; format: functional; conditions: CCM 172, 96 h, read-out: GI; method in brief: as §1
[10] = system: Colletotrichum coccodes; experiment: Fungicidal activity against Colletotrichum coccodes CCM 327 assessed as inhibition of radial mycelial growth at 100 ug/mL after 4 days; format: functional; conditions: CCM 327, 96 h, read-out: GI; method in brief: as §1
[11] = system: Aspergillus parasiticus; experiment: Fungicidal activity against Aspergillus parasiticus CECT 2681 assessed as inhibition of radial mycelial growth at 100 ug/mL after 4 days; format: functional; conditions: CECT 2681, 96 h, read-out: GI; method in brief: as §1
[12] = system: Colletotrichum gloeosporioides; experiment: Fungicidal activity against Colletotrichum gloeosporioides CECT 2859 assessed as inhibition of radial mycelial growth at 100 ug/mL after 4 days; format: functional; conditions: CECT 2859, 96 h, read-out: GI; method in brief: as §1
[13] = system: Geotrichum candidum; experiment: Fungicidal activity against Galactomyces geotrichum CCM 245 assessed as inhibition of radial mycelial growth at 100 ug/mL after 4 days; format: functional; conditions: CCM 245, 96 h, read-out: GI; method in brief: as §1
[14] = system: Fusarium oxysporum f. sp. gladioli; experiment: Fungicidal activity against Fusarium oxysporum f. sp. gladioli CCM 233 assessed as inhibition of radial mycelial growth at 2.5 ug/mL after 4 days; format: functional; conditions: CCM 233, 96 h, read-out: GI
Method in brief: (§2)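 Benomyl added to PDA at 2.5 µg/mL; acetone-only PDA plates served as controls. Plates were inoculated with spores from seven-day-old PDA cultures of each fungus and incubated at 28 °C for 4 days. Radial mycelial growth was measured and % inhibition was calculated against control-plate growth. Three independent determinations; means ± SD; ANOVA with LSD test.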

[15] = system: Phytophthora citrophthora; experiment: Fungicidal activity against Phytophthora citrophthora assessed as inhibition of radial mycelial growth at 2.5 ug/mL after 4 days; format: functional; conditions: 96 h, read-out: GI; method in brief: as §2
[16] = system: Penicillium italicum; experiment: Fungicidal activity against Penicillium italicum CECT 2294 assessed as inhibition of radial mycelial growth at 2.5 ug/mL after 4 days; format: functional; conditions: CECT 2294, 96 h, read-out: GI; method in brief: as §2
[17] = system: Trichoderma viride; experiment: Fungicidal activity against Hypocrea rufa CECT 2423 assessed as inhibition of radial mycelial growth at 2.5 ug/mL after 4 days; format: functional; conditions: CECT 2423, 96 h, read-out: GI; method in brief: as §2
[18] = system: Fusarium oxysporum f. sp. niveum; experiment: Fungicidal activity against Fusarium oxysporum f. sp. niveum CCM 259 assessed as inhibition of radial mycelial growth at 2.5 ug/mL after 4 days; format: functional; conditions: CCM 259, 96 h, read-out: GI; method in brief: as §2
[19] = system: Colletotrichum gloeosporioides; experiment: Fungicidal activity against Colletotrichum gloeosporioides CECT 2859 assessed as inhibition of radial mycelial growth at 2.5 ug/mL after 4 days; format: functional; conditions: CECT 2859, 96 h, read-out: GI; method in brief: as §2
[20] = system: Colletotrichum coccodes; experiment: Fungicidal activity against Colletotrichum coccodes CCM 327 assessed as inhibition of radial mycelial growth at 2.5 ug/mL after 4 days; format: functional; conditions: CCM 327, 96 h, read-out: GI; method in brief: as §2
[21] = system: Alternaria alternata; experiment: Fungicidal activity against Alternaria tenuis CECT 2662 assessed as inhibition of radial mycelial growth at 2.5 ug/mL after 4 days; format: functional; conditions: CECT 2662, 96 h, read-out: GI; method in brief: as §2
[22] = system: Aspergillus parasiticus; experiment: Fungicidal activity against Aspergillus parasiticus CECT 2681 assessed as inhibition of radial mycelial growth at 2.5 ug/mL after 4 days; format: functional; conditions: CECT 2681, 96 h, read-out: GI; method in brief: as §2
[23] = system: Verticillium dahliae; experiment: Fungicidal activity against Verticillium dahliae CCM 269 assessed as inhibition of radial mycelial growth at 2.5 ug/mL after 6 days; format: functional; conditions: CCM 269, 144 h, read-out: GI
Method in brief: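 Benomyl added to PDA at 2.5 µg/mL; acetone-only PDA plates served as controls. Plates were inoculated with spores from seven-day-old PDA cultures and incubated at 28 °C for 6 days. Radial mycelial growth was measured and % inhibition was calculated relative to control plates. Three independent determinations; means ± SD; ANOVA with LSD test.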

[24] = system: Geotrichum candidum; experiment: Fungicidal activity against Galactomyces geotrichum CCM 245 assessed as inhibition of radial mycelial growth at 2.5 ug/mL after 4 days; format: functional; conditions: CCM 245, 96 h, read-out: GI; method in brief: as §2
[25] = system: Trichothecium roseum; experiment: Fungicidal activity against Trichothecium roseum CECT 2410 assessed as inhibition of radial mycelial growth at 2.5 ug/mL after 4 days; format: functional; conditions: CECT 2410, 96 h, read-out: GI; method in brief: as §2
[26] = system: Fusarium culmorum; experiment: Fungicidal activity against Fusarium culmorum CCM 172 assessed as inhibition of radial mycelial growth at 2.5 ug/mL after 4 days; format: functional; conditions: CCM 172, 96 h, read-out: GI; method in brief: as §2
[27] = system: Oncopeltus fasciatus; experiment: Insecticidal activity against Oncopeltus fasciatus third-instar nymphs reared on diet based on sunflower seeds assessed as insect mortality at 5 ug/cm2 relative to untreated control; format: functional
[28] = system: Oncopeltus fasciatus; experiment: Insecticidal activity against Oncopeltus fasciatus third-instar nymphs reared on diet based on sunflower seeds assessed as insect mortality at 7.5 ug/cm2 relative to untreated control; format: functional
[29] = system: Oncopeltus fasciatus; experiment: Insecticidal activity against Oncopeltus fasciatus third-instar nymphs reared on diet based on sunflower seeds assessed as insect mortality at 10 ug/cm2 relative to untreated control; format: functional

| SMILES | inhibition of growth at 100 µg/mL [1] | inhibition of growth at 100 µg/mL [2] | Activity [3] | inhibition of growth at 100 µg/mL [4] | inhibition of growth at 100 µg/mL [5] | inhibition of growth at 100 µg/mL [6] | inhibition of growth at 100 µg/mL [7] | inhibition of growth at 100 µg/mL [8] | inhibition of growth at 100 µg/mL [9] | inhibition of growth at 100 µg/mL [10] | inhibition of growth at 100 µg/mL [11] | inhibition of growth at 100 µg/mL [12] | inhibition of growth at 100 µg/mL [13] | also measured |
| --- | --- | --- | --- | --- | --- | --- | --- | --- | --- | --- | --- | --- | --- | --- |
| CCCCCCCC(O)C(C)C(=O)N1CCCC1=O (stereo not drawn) | 19.6% | 33.3% | inactive | 33.3% | 36.5% | 38.1% | 45.9% | 38% | 24.3% | 69% | 31.5% | 36.6% | 0% | – |
| CC(C(=O)C(C)c1cccc(Oc2ccccc2)c1)C(=O)N1CCCC1 (stereo not drawn) | 46.6% | 17.4% | inactive | 22.2% | 23.1% | 39.5% | 19% | 30.7% | 23.5% | 37.6% | 27.9% | 41.4% | 12.3% | – |
| CCCCNC(=O)n1c(NC(=O)OC)nc2ccccc21 [BENOMYL] | – | – | – | – | – | – | – | – | – | – | – | – | – | inhibition of growth at 2.5 µg/mL [14]: 11.1%; inhibition of growth at 2.5 µg/mL [15]: 100%; inhibition of growth at 2.5 µg/mL [16]: 100%; inhibition of growth at 2.5 µg/mL [17]: 100%; inhibition of growth at 2.5 µg/mL [18]: 100%; inhibition of growth at 2.5 µg/mL [19]: 100%; inhibition of growth at 2.5 µg/mL [20]: 100%; inhibition of growth at 2.5 µg/mL [21]: 0%; inhibition of growth at 2.5 µg/mL [22]: 100%; inhibition of growth at 2.5 µg/mL [23]: 100%; inhibition of growth at 2.5 µg/mL [24]: 0%; inhibition of growth at 2.5 µg/mL [25]: 100%; inhibition of growth at 2.5 µg/mL [26]: 87% |
| CC1=C(C2CC2)OC2CCCN2C1=O (stereo not drawn) | 0% | 26.2% | inactive | 23.6% | 24.1% | 23.9% | 65.4% | 0% | 38.9% | 37.8% | 11.3% | 11.8% | 0% | – |
| CC(C(=O)C(C)(C)C(=O)N1CCCC1)c1cccc(Oc2ccccc2)c1 (stereo not drawn) | 53.2% | 36.9% | inactive | 17.8% | 34.8% | 55.2% | 22.7% | 38.7% | 16.3% | 55.7% | 37.9% | 62.2% | 11.7% | – |
| CCCCCCCC(=O)N1CC=CC1 | 34.3% | 30.5% | – | 31.2% | 38.5% | 51.4% | 39.6% | 38% | 24.5% | 76.7% | 19.3% | 35.4% | 0% | mortality at 5 µg/cm2 [27]: 20%; mortality at 7.5 µg/cm2 [28]: 100% |
| CCCCCCCC(=O)C(C)C(=O)N1CCCC1=O (stereo not drawn) | 49.5% | 21% | inactive | 8.6% | 26.8% | 47.5% | 56.2% | 21.1% | 18.1% | 52% | 31.7% | 35.6% | 24.4% | – |
| CCCCCCCC(=C1C(=O)OC(C)(C)OC1=O)N1CC=CC1 | 38.6% | 28% | – | 29.9% | 26% | 21.1% | 13.9% | 54% | 39.7% | 18.8% | 39.3% | 29.9% | 23.9% | mortality at 10 µg/cm2 [29]: 40% |
| CCCCCCCC(=O)CC(=O)N1CCCC1=O | 0% | 27.6% | inactive | 26.4% | 35.5% | 30.2% | 49.8% | 22% | 8.2% | 48.3% | 21.3% | 34.5% | 0% | – |
